Data set [1] is described as follows: Antiviral activity against Human respiratory syncytial virus A strain Long infected in human Hep2 cells assessed as plaque reduction […] by chloro-1-naphthol staining-based assay. It counts as functional. In outline: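 HEp-2 monolayers in 12-well plates got 0.5 ml of 200 PFU/ml RSV Long with or without serial compound dilutions. After 2 h they were overlaid with DMEM/F12, 4% FBS, 0.55% agarose plus compound and incubated 3 days. Cells were fixed in 4% paraformaldehyde for 6 h and immunostained with anti-RSV mAb (1:300), then HRP anti-mouse. Plaques were developed with 4-chloro-1-naphthol/H2O2 and counted.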

The nature of data set [2]: Half-life in Beagle dog at 1 mg/kg, iv. The class given is ADME, organism-based, Canis lupus familiaris. The conditions noted are these: in vivo. In outline:
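Beagle dog single-dose PK at 1 mg/kg iv and 10 mg/kg po, dosed as a solution in 12.5% captisol in water. Plasma clearance, Vss, iv T1/2, AUC and F were reported.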

Data set [3] can be described thus: AUC (0 to 24 hrs) in cynomolgus monkey at 10 mg/kg, po. It counts as ADME, organism-based, Macaca fascicularis. Details: dose 10 mg/kg, time < 24 hr, route oral. The settings on record: in vivo. In outline: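 Single-dose PK. Dog received 1 mg/kg iv or 10 mg/kg po, and cynomolgus monkey received 2 mg/kg iv or 10 mg/kg po. Both were given as a solution in 12.5% captisol in water. Plasma AUC was taken from the oral arm, with CL, Vss, iv T1/2 and F also derived.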

Molecules are shown by their SMILES.

For the compound `Cc1ccc2nc(N3CCS(=O)(=O)c4ccccc4C3)nc(NCC3(N)COC3)c2c1` [ZIRESOVIR], the EC90 (as a rule, the concentration needed for an effect of 90%) in data set [1] came to 10 nM. Moreover, the half-life – broadly, the time needed for the level to fall by half in the phase considered – in data set [2] was 2.8 h. In addition, in data set [3], the AUC(0-t) (as a rule, the area under the concentration-time curve up to a stated or last time point) at 24 h amounted to 1440 ng·h/mL.

(Values after ChEMBL document CHEMBL4364260, “Discovery of Ziresovir as a Potent, Selective, and Orally Bioavailable Respiratory Syncytial Virus Fusion Protein Inhibitor” (J Med Chem, 2019).)
